The test system of one experiment is TAR-RNA. In words: Gel retardation assay. To be noted: compared with PNATAR–penetratin and PNATAR–tat conjugates; data not shown. The format is binding, HIV-1.
For experiment [1], the system named is VSV-G pseudotyped HIV-1 virions. Particulars: 1 h.
The next experiment relates to CEM cells. The experiment is described as follows: Uptake kinetics with 125I-labeled conjugates. Type of experiment: cell-based. To be noted: slope of Hill plot of uptake data, 125I-labeled conjugate, room temperature, 30 s. The procedure, abridged:
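125I-labeled conjugate purified by gel filtration and C18 reverse phase, quantified at A260, and specific radioactivity set with unlabeled conjugate. 1 × 10^6 CEM cells exposed to varying concentrations at room temperature for 30 s, then filtered on glass fiber, washed with PBS. Internalized conjugate measured by gamma counting from specific radioactivity; nH taken from Hill plot slope.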

Experiment [2] concerns VSV-G pseudotyped HIV-1 in CEM cells.

Where two headings read alike, the source gives them in different places.

Experimental findings from publication PMC1182329 (Nucleic Acids Research, 2005) are described below.

Turning to Ac-Cys-TCC-CAG-GCT-CAG-ATC-T [PNATAR], the “binding pattern to TAR-RNA in gel shift assay” value in the experiment with TAR-RNA is “same binding pattern”.

Broadly, the IC50 is the concentration needed to halve the response being measured. Molecule `CC(=O)N[C@@H](CSSC[C@H](N)C(=O)NCC(=O)N[C@@H](CCCNC(=N)N)C(=O)N[C@@H](CCCCN)C(=O)N[C@@H](CCCCN)C(=O)N[C@@H](CCCNC(=N)N)C(=O)N[C@@H](CCCNC(=N)N)C(=O)N[C@@H](CCC(N)=O)C(=O)N[C@@H](CCCNC(=N)N)C(=O)N[C@@H](CCCNC(=N)N)C(=O)N[C@@H](CCCNC(=N)N)C(=O)N1CCC[C@H]1C(=O)N1CCC[C@H]1C(=O)N[C@@H](CCC(N)=O)C(=O)O)C(=O)NCCN(CC(=O)NCCN(CC(=O)NCCN(CC(=O)NCCN(CC(=O)NCCN(CC(=O)NCCN(CC(=O)NCCN(CC(=O)NCCN(CC(=O)NCCN(CC(=O)NCCN(CC(=O)NCCN(CC(=O)NCCN(CC(=O)NCCN(CC(=O)NCCN(CC(=O)NCCN(CC(=O)NCCN(CC(N)=O)C(=O)Cn1cc(C)c(=O)[nH]c1=O)C(=O)Cn1ccc(N)nc1=O)C(=O)Cn1cc(C)c(=O)[nH]c1=O)C(=O)Cn1cnc2c(N)ncnc21)C(=O)Cn1cnc2c(=O)[nH]c(N)nc21)C(=O)Cn1cnc2c(N)ncnc21)C(=O)Cn1ccc(N)nc1=O)C(=O)Cn1cc(C)c(=O)[nH]c1=O)C(=O)Cn1ccc(N)nc1=O)C(=O)Cn1cnc2c(=O)[nH]c(N)nc21)C(=O)Cn1cnc2c(=O)[nH]c(N)nc21)C(=O)Cn1cnc2c(N)ncnc21)C(=O)Cn1ccc(N)nc1=O)C(=O)Cn1ccc(N)nc1=O)C(=O)Cn1ccc(N)nc1=O)C(=O)Cn1cc(C)c(=O)[nH]c1=O` [PNATAR–tat-peptide] registered a half-maximal inhibitory concentration (IC50) in experiment [1] of 37 nM.

On to `CC[C@H](C)[C@H](NC(=O)[C@H](CCCCN)NC(=O)[C@@H](NC(=O)[C@H](CCC(N)=O)NC(=O)[C@H](CCCNC(=N)N)NC(=O)[C@@H](N)CSSC[C@H](NC(C)=O)C(=O)NCCN(CC(=O)NCCN(CC(=O)NCCN(CC(=O)NCCN(CC(=O)NCCN(CC(=O)NCCN(CC(=O)NCCN(CC(=O)NCCN(CC(=O)NCCN(CC(=O)NCCN(CC(=O)NCCN(CC(=O)NCCN(CC(=O)NCCN(CC(=O)NCCN(CC(=O)NCCN(CC(=O)NCCN(CC(N)=O)C(=O)Cn1cc(C)c(=O)[nH]c1=O)C(=O)Cn1ccc(N)nc1=O)C(=O)Cn1cc(C)c(=O)[nH]c1=O)C(=O)Cn1cnc2c(N)ncnc21)C(=O)Cn1cnc2c(=O)[nH]c(N)nc21)C(=O)Cn1cnc2c(N)ncnc21)C(=O)Cn1ccc(N)nc1=O)C(=O)Cn1cc(C)c(=O)[nH]c1=O)C(=O)Cn1ccc(N)nc1=O)C(=O)Cn1cnc2c(=O)[nH]c(N)nc21)C(=O)Cn1cnc2c(=O)[nH]c(N)nc21)C(=O)Cn1cnc2c(N)ncnc21)C(=O)Cn1ccc(N)nc1=O)C(=O)Cn1ccc(N)nc1=O)C(=O)Cn1ccc(N)nc1=O)C(=O)Cn1cc(C)c(=O)[nH]c1=O)[C@@H](C)CC)C(=O)N[C@@H](Cc1c[nH]c2ccccc12)C(=O)N[C@@H](Cc1ccccc1)C(=O)N[C@@H](CCC(N)=O)C(=O)N[C@@H](CC(N)=O)C(=O)N[C@@H](CCCNC(=N)N)C(=O)N[C@@H](CCCNC(=N)N)C(=O)N[C@@H](CCSC)C(=O)N[C@@H](CCCCN)C(=O)N[C@@H](Cc1c[nH]c2ccccc12)C(=O)N[C@@H](CCCCN)C(=O)N[C@@H](CCCCN)C(=O)O` [PNATAR–penetratin], for which the “Hill coefficient (nH) of uptake” value in the experiment on CEM cells was found to be 1.8. In addition, the IC50 is 28 nM in experiment [1]; 800 nM in experiment [2] (VSV-G pseudotyped in CEM cells, 48 h); 800 nM in experiment [2] (read-out: Antiviral efficacy IC50). Moreover, the “inhibition of HIV-1 replication” value in experiment [2] is given as approximately 50%. Besides, the “inhibition of HIV-1 replication (words)” value in experiment [2] is reported as “did not inhibit”.
